Shown are actives, neighbours in structure and some others; about 1.2% of the full set was active somewhere.
CAL PDZ FP-1: blocks peptide binding to human CAL PDZ domain; inhibition, % at 20 µM; 330,000 compounds, 0.02% hits; purified CAL PDZ, TMR-peptide fluorescence polarization, 1 h; Q9HD26;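 active = highest replicate inhibition of at least 40%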;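 note: plate controls were DMSO neutral control wells for no effect and unlabeled competitor peptide control wells for full effect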
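Material: tagged CAL PDZ protein CerCALP, purified; buffer or medium: sodium phosphate/NaCl buffer pH 7.4 with TCEP, IgG, Thesit; also added: fluorescent TMR peptide probe; schedule: 1 h incubation at room temperature before polarization reading; technique: fluorescence polarization from S- and P-plane intensities, G-factor corrected; control set: unlabelled peptide and DMSO controls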
CaV13 FRET inh: Disruptors of the CACNA1D IQ motif to Ca2+-dependent inactivation inhibitor domain association, primary screening, Förster resonance energy transfer in intact living … | HEK cells, CFP/YFP FRET ICDI-IQ, plate reader, 10 min; percent FRET-ratio fall versus neutral wells | inhibition, % at 12.3 µM | 340,000 compounds, 0.098% hits;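 active = mean replicate inhibition of at least 30% and at least 1% of replicates passing that level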;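 note: 0% = median of the neutral control wells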
CAL PDZ FP-2: CAL PDZ (human) peptide binding inhibition. AID 602252. purified CAL PDZ, TMR-peptide fluorescence polarization, 1 h. inhibition, % at 24.9 µM. 300,000 compounds, 0.92% hits;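 active = mean inhibition of at least 30% with at least half of replicates also reaching 30%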;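 note: 0% = DMSO neutral control and 100% = excess unlabeled competitor peptide PRC23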
ARNT TACC3 PPI: disrupts binding between human ARNT and TACC3; 390,000 compounds, 0.66% hits; AID 623870; AlphaScreen His-ARNT PAS-B/GST-TACC3 binding, luminescence; TACC3 fragment carries E629A point mutation; inhibition, % at 9.99 µM;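 active = mean inhibition of replicates at least 50% and at least half of replicates each reaching 50%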;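 note: 0% = complete ARNT plus TACC3 wells and 100% = ARNT alone without TACC3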
Numbers without * were called inactive; . = no result shown; + = active, no number; ! = not confirmed by another sample.

SMILES | CAL PDZ FP-1 | CaV13 FRET inh | CAL PDZ FP-2 | ARNT TACC3 PPI
Cc1ccc(-c2nc3ccsc3c(=O)[nH]2)cc1 | -0.6 | 60.3* | -1.4 | -1.8
COCc1ccc(CN2CCc3c([nH]c4ccccc34)C2C(C)(C)C)o1 (stereo not drawn) | 0.6 | 7.7 | . | 45.1*
C[C@@H]1CN([C@H](C)CO)C(=O)c2cc(NC(=O)CCC(F)(F)F)ccc2O[C@@H](C)CCCCO[C@@H]1CN(C)Cc1ccc(C(=O)O)cc1 | . | . | . | -8.7
O=C(Nc1nc(-c2ccccc2)cs1)C1COc2ccccc2O1 (stereo not drawn) | -1.3 | . | -2.5 | .
O=C(C=C1CCN(c2ncc(C(F)(F)F)cc2Cl)CC1)NNC(=O)Nc1ccc(Cl)cc1 | 4.9 | -4.7 | 74.0* | -6.9
CO[C@@H]1CN(C)C(=O)c2cc(NC(=O)C3CCC3)ccc2OC[C@@H](C)N(CC2CCCCC2)C[C@H]1C | . | . | . | -3.4
CC1(C)Cc2c(sc3ncnc(NN)c23)CO1 | -1.4 | -0.7 | -0.2 | 47.0*
CC(C)CCN1C(=O)c2cccc3c(N)ccc(c23)C1=O | 0.1 | + | -1.3 | -93.1
Cc1cc(C(=O)COC(=O)c2ccc(NC(=O)CC#N)cc2)c(C)n1C1CC1 | -2.8 | -4.2 | 0.4 | -5.8
COc1ccc(NC(=O)N(C)C[C@H]2Oc3ccc(NC(=O)Nc4cccc5ccccc45)cc3C(=O)N([C@H](C)CO)C[C@H]2C)cc1 | . | . | . | -1.8
CC(=O)Nc1ccc2c(c1)C(=O)c1ccccc1C2=O | -0.9 | -6.2 | -1.8 | 2.1
Cc1cc2nc(-c3ccccn3)c(-c3ccccn3)nc2cc1C | -0.8 | -3.5 | -5.6 | -4.6
COc1ccc(-c2nn(CCC#N)cc2C=C(C#N)C#N)cc1 | -2.3 | -2.3 | 62.1* | -5.2
O=C(C[C@H]1CC[C@@H]2[C@H](COC[C@@H](O)CN2S(=O)(=O)c2ccc(F)cc2)O1)NCC1CC1 | . | . | . | 9.1
CCC/C=N/NC(=O)c1cccc(Br)c1 | -1.1 | -3.9 | 86.3* | -2.8
CCOC(=O)C1CCCN(CCCc2ccccc2)C1 (stereo not drawn) | -0.9 | 37.6*! | -0.7 | -4.2
CC(C)NC(=O)N1[C@H](CN(C)C(=O)c2ccccc2)[C@@H](c2ccccc2)[C@@H]1CO | . | . | . | -3.3
C[C@H]1CN([C@@H](C)CO)C(=O)c2cccc(NC(=O)Nc3ccc4c(c3)OCO4)c2O[C@H]1CN(C)C(=O)NC1CCCCC1 | . | . | . | -5.4
O=[N+]([O-])c1ccc(Sc2nccn2Cc2ccccc2)cc1 | 0.1 | -5.1 | 30.2* | -1.9
NC(CO)C(=O)NNCc1ccc(O)c(O)c1O (stereo not drawn) | 0.3 | -4.7 | 5.6 | 57.3*
O=C(Nc1cccc2ccccc12)/C(=C/c1ccc([N+](=O)[O-])cc1)NC(=O)c1ccccc1 | -1.3 | -3.7 | 68.0* | -5.1
CCN(CC)c1ccc2c(-c3ccc(S(=O)(=O)O)cc3S(=O)(=O)[O-])c3ccc(=[N+](CC)CC)cc-3oc2c1 | 170.9* | . | + | 1.9
CSc1cc(CS(=O)(=O)c2ccccc2)nc(-c2ccccc2)n1 | -1.0 | . | 79.5* | -3.7
CC(=O)N1[C@@H]2c3ccc(C4=CCCCC4)c(=O)n3C[C@H]1[C@H](CO)[C@H]2C(=O)N[C@@H](C)c1ccccc1 | . | . | . | 0.9
O=C(N/N=C/c1cc(O)ccc1Br)c1cccnc1 | -3.9 | -21.9 | -11.1 | 85.3*
SMILES | CAL PDZ FP-1 | CaV13 FRET inh | CAL PDZ FP-2 | ARNT TACC3 PPI
O=C(O)C1=C(C2CCCCC2)C(=O)c2ccccc21 | 0.5 | -11.2 | -2.4 | -3.6
Cn1cnc(S(=O)(=O)N2C[C@H](O)COC[C@H]3O[C@@H](CC(=O)NC4CCC4)CC[C@@H]32)c1 | . | . | . | -5.4
COCc1cn(CC[C@H]2CC[C@H](NC(=O)Nc3ccc(F)cc3)[C@@H](CO)O2)nn1 | . | . | . | -6.3
COCCCNC(=S)N/N=C/c1ccc(O)cc1O | -0.5 | -4.8 | -2.5 | 84.2*
CCc1ccc(S(=O)(=O)/N=C2\C=C(Nc3cccc(C(=O)O)c3)C(=O)c3ccccc32)cc1 | 0.2 | -4.0 | 2.2 | 68.5*
O=C(N[C@@H]1CC[C@H](CCn2cc(C3CCCCC3)nn2)O[C@H]1CO)c1cccnc1 | . | . | . | 3.8
CC(C)NC(=O)NCC[C@@H]1CC[C@@H](NS(=O)(=O)c2ccc(-c3ccccc3)cc2)[C@@H](CO)O1 | . | . | . | -3.1
CO[C@H](CN(C)Cc1ccc2c(c1)OCO2)[C@@H](C)CN(C(=O)Nc1ccc(F)cc1)[C@@H](C)CO | . | . | . | 8.1
O=C(Nc1ccncc1)C1CCN(S(=O)(=O)c2cccs2)CC1 | -2.2 | 3.9 | -2.7 | -0.9
Cc1ccccc1C(=O)Nc1cccc(C(=O)N/N=C/c2ccccn2)c1 | -1.6 | -18.2 | -9.6 | 45.6*
CCCn1c(N)c(N(CCOC)C(=O)c2ccccc2F)c(=O)[nH]c1=O | 0.6 | -3.4 | -3.3 | -11.3
Oc1cc(Nc2cccnc2)cc2cccnc12 | 0.5 | -5.8 | -3.1 | 57.6*
Cn1nc(C(=O)Nc2ccc(Cl)c(S(=O)(=O)N3CCOCC3)c2)c2ccccc2c1=O | -1.9 | -16.5 | 0.3 | 11.4
S=C(NCc1ccccn1)NN=Cc1ccccn1 | -0.5 | -6.7 | -1.6 | 58.3*
CO[C@H]1CN(C)C(=O)c2cc(NC(=O)NC(C)C)ccc2OC[C@@H](C)N(C)C[C@H]1C | . | . | . | 6.4
CCc1ccccc1NC(=O)CC1SCCNC1=O (stereo not drawn) | -1.4 | -6.4 | 32.0* | -2.9
CN1CCN(C(c2ccc(Cl)cc2)c2cc(Cl)c3cccnc3c2O)CC1 (stereo not drawn) | -4.7 | -7.8 | -7.3 | 12.4
COC(=O)C1=C(O)/C(=C\c2ccc(OCC(=O)Nc3ccccc3OC)cc2)N=C1C | 0.3 | -14.3 | 73.4* | 3.2
COc1ccc(/C=N/Nc2nc3ccccc3o2)cc1O | -1.3 | -4.2 | -0.4 | 44.3*
CC(C)CCC(CCN1CCCC1)c1ccc2c(c1)OCO2 (stereo not drawn) | -1.0 | -4.9 | 74.4* | -7.6
Cc1ccc(C(=O)Nc2cccc(C(=O)N/N=C/c3ccc(F)cc3)c2)cc1 | -2.0 | -2.8 | 75.4* | -19.9
N#CCCN(Cc1cccnc1)S(=O)(=O)c1ccc2ccccc2c1 | 0.3 | -5.8 | 5.7 | -15.4
COc1ccc(-c2[nH]ncc2CNC(C)c2ccccc2Cl)cc1F (stereo not drawn) | -1.0 | -13.7 | 5.3 | -2.4

Bioassay records (PubChem)
